TbMetRS inhib = Trypanosoma brucei MetRS inhibition; purified T. brucei MetRS, ATP depletion, Kinase-Glo luminescence; AID 624268; actives 0.4% (n = 360,000); inhibition, % at 11.9 µM;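 active = inhibition above a per-plate cutoff of the control wells' mean inhibition plus 3 SD, cut at about 5.5% in these data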;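 also: 0% = DMSO wells median and 100% = median of wells with control inhibitor compound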
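Test system: purified T. brucei MetRS enzyme. Also added: ATP, methionine and E. coli bulk tRNA substrates. Compound: 11.9 µM single point. Schedule: 15 min enzyme-compound preincubation, 2 h reaction, 10 min detection, 25 °C. Signal: luciferase luminescence of residual ATP, Kinase-Glo. Evaluation: percent inhibition versus plate control medians. Controls: DMSO wells, low control.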
PLC-gamma1 inh = inhibitors of human phospholipase C gamma1. AID 720700. actives 0.84% (n = 370,000). inhibition, % at 12.2 µM. P19174. purified PLC-gamma1, fluorogenic substrate, fluorescence
PLC-beta3 inh = inhibitors of human phospholipase C beta3 | Q01970 | Purified PLC-beta3, fluorogenic substrate, fluorescence | inhibition, % at 12.2 µM | actives 0.18% (n = 370,000) | AID 720704; in the data active = inhibition above about 11%;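 also: 0% = median of compound wells on plate and 100% = full blocker control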
sPLA2-III inh = Inhibits HGIII-sPLA2 liposome hydrolysis, primary screen; Q9NZ20; QFRET BODIPY PC-A2 liposome hydrolysis, fluorescence; inhibition, % at 12.2 µM; actives 0.56% (n = 370,000); AID 743126;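 active = inhibition above mean plus 3 SD of compounds lying within the high and low control bounds, cut at about 19% in these data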;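 also: 0% = median of test compound wells and 100% = no enzyme DMSO wells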
DAGLB inhibitor = blocks human DAGLB lipase activity; Q8NCG7; HEK293T DAGLB membrane lysate, EnzChek fluorogenic substrate; inhibition, % at 5.17 µM; actives 0.059% (n = 340,000); AID 504411; in the data active = inhibition above about 34%;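 also: 0% = enzyme with vehicle and 100% = wells lacking enzyme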
Target sequence (Q8NCG7 whole entry, looked up): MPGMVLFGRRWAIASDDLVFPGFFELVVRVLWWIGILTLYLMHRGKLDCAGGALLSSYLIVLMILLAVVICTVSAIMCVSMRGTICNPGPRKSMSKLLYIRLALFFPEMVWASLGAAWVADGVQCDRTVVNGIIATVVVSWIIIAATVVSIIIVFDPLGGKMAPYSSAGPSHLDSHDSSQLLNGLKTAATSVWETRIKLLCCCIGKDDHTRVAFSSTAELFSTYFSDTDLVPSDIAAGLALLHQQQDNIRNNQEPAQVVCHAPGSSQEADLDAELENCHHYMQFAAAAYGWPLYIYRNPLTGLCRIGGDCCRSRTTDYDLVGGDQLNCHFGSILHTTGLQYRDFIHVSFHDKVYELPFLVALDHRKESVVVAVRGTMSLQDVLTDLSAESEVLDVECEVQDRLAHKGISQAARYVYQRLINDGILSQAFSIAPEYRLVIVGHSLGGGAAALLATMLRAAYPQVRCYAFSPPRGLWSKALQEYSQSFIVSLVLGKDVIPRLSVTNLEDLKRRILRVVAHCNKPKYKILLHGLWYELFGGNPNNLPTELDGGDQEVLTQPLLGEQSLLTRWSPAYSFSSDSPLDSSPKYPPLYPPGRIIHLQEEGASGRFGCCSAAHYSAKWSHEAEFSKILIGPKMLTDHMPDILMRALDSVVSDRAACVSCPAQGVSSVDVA
PLCg1 ctr = counter-screen for PLC-beta3 inhibitors: inhibitors of human PLC-gamma1 | shares compounds with PLC-gamma1 inh | purified PLC-gamma1, fluorogenic substrate, fluorescence | inhibition, % at 12.3 µM | actives 3.1% (n = 3,300)
PLCb3 confirm = human PLC-beta3 inhibition, confirmation | purified PLC-beta3, fluorogenic substrate fluorescence | actives 1% (n = 3,300) | shares compounds with PLC-gamma1 inh | inhibition, % at 12.3 µM | AID 743261; in the data active = inhibition above about 11%
* marks the source's active call; other numbers are inactive results; i = inactive; / = no result shown. Sampled rows, rich in hits. Any-hit rate of the full collection: about 1.9%. Rule as the data show it, unless noted: active = inhibition above about 9.5%; inactive = the rest.

SMILES | TbMetRS inhib | PLC-gamma1 inh | PLC-beta3 inh | sPLA2-III inh | DAGLB inhibitor | PLCg1 ctr | PLCb3 confirm
C=CCN(C(=O)CNC(=O)c1ccco1)C(C(=O)NC1CCCCC1)c1ccc(F)cc1 (stereo not given) | 0 | 10* | 4 | 9 | -1 | -5 | -2
O=C(OCc1ccccc1Cl)c1cccnc1Cl | 0 | 14* | 8 | 0 | -6 | -8 | -2
Cc1ccc(C=Nn2c(-c3n[nH]c4c3CCC4)n[nH]c2=S)s1 | / | -4 | -8 | 13 | / | / | /
COC(=O)C1CN(Cc2ccc(F)cc2)CCS(=O)(=O)N1Cc1cn(Cc2ccc(F)cc2)nn1 (stereo not given) | / | -2 | 0 | -8 | / | / | /
O=C(NCC(=O)N1CCc2ccccc2C1)c1ccc(Cl)cc1Cl | 1 | 12* | 2 | 0 | 1 | -8 | -3
CC(C)(C)OC(=O)N1CCC2CCN(CCc3ccccc3)CC21 (stereo not given) | / | 1 | 1 | -2 | / | / | /
S=C(NCCN1CCOCC1)Nc1ccc(Cl)cc1 | 0 | -1 | 1 | 1 | 5 | / | /
COC(=O)C1=C(C)N(C)C(=NCc2cccc(C(F)(F)F)c2)NC1c1cccc(Cl)c1 (stereo not given) | / | 2 | 1 | -4 | / | / | /
Cc1ccccc1NS(=O)(=O)c1ccc2c(c1)CCC(=O)N2 | -1 | 13* | 5 | 1 | / | -5 | -3
Cc1ccc(C(=O)NCCN2C3=NC[C@@H](Cc4ccccc4)N3C[C@H]2Cc2ccc(O)cc2)cc1Br | 0 | 9.9* | 4 | -15 | 4 | 1 | 0
CS(=O)(=O)N1CCC(Oc2ccccc2C(=O)NC2CCOC2)CC1 (stereo not given) | -1 | 12* | 7 | 11 | 1 | -8 | -3
CCOc1ccc(-n2c(SC/C=C/c3ccccc3)nnc2-c2cccs2)cc1 | / | 1 | -3 | -11 | / | / | /
N#CC1(NC(=O)CSc2nc3ccccc3s2)CCCCC1 | 0 | 12* | 4 | -14 | -4 | -2 | 5
CC(=NOC(=O)c1ccc(Cl)cc1)c1nccs1 | -1 | 16* | 7 | 7 | / | -8 | -5
Cc1ccc([N+](=O)[O-])cc1S(=O)(=O)Nc1cccc(S(=O)(=O)NC2=NCCC2)c1 | 0 | 9.6* | 7 | -13 | 1 | -5 | -3
COc1cccc(C(=O)NNC(=O)CCC(=O)O)c1 | -1 | 9.9* | -3 | 10 | -2 | -9 | -5
CCc1ccc(OCC(=O)NC(C)(C)C)cc1 | -1 | 10* | 4 | -9 | -4 | -6 | 0
COc1ccc(Cn2cc(F)c(=O)n(CCC(C)C)c2=O)cc1[N+](=O)[O-] | 0 | 13* | 7 | -16 | 0 | -6 | -1
O=C(O)c1cccc(-n2cccc2/C=C2/NC(=O)N(c3ccc(Cl)cc3)C2=O)c1 | 0 | 22* | -10 | -16 | 6 | -8 | -23
S=C(SCc1nc(-c2ccc(Cl)cc2)no1)N1CCSCC1 | / | 0 | -1 | 3 | / | / | /
COc1ccc(-c2cc(-c3nnc(SCC(=O)Nc4ccc(OCc5ccccc5)cc4)n3N)[nH]n2)cc1 | / | 0 | 2 | -3 | / | / | /
CCCNC(=O)C[C@H]1CC[C@H]2[C@@H](COc3ccc(NC(=O)Nc4ccccc4)cc3C(=O)N2C)O1 | / | 5 | 4 | -7 | / | / | /
C/C=C/c1ccccc1OCCCN1CCC(C(O)(c2ccccc2)c2ccccc2)CC1 | / | 13* | 4 | -24 | / | 1 | 2
COC(=O)c1cccc(OCCCN2CCC(C(O)(c3ccccc3)c3ccccc3)CC2)c1 | -1 | 9.7* | 5 | -22 | / | -2 | -5
COc1ccc(OC)c(NC(=O)COc2coc(CN3CCc4ccccc43)cc2=O)c1 | 0 | 0 | -6 | 0 | 2 | / | /
SMILES | TbMetRS inhib | PLC-gamma1 inh | PLC-beta3 inh | sPLA2-III inh | DAGLB inhibitor | PLCg1 ctr | PLCb3 confirm
CN1C(=O)C2C3c4ccccc4C(c4ccccc43)[C@@H]2C1=O (stereo not given in full) | 0 | 2 | -1 | 1 | 2 | / | /
O=C(CSc1nnc(-c2cccnc2)n1-c1ccccc1)Nc1ccc2c(c1)OCCO2 | / | 3 | 2 | 3 | / | / | /
O=C(O)CCCn1cc(NC(=O)COc2ccccc2)cn1 | -1 | 11* | -1 | -1 | -2 | -1 | 2
COc1ccc(NC(=O)C2CCN(C(=O)c3cccs3)CC2)cc1 | 0 | 9.6* | 6 | 11 | -1 | -6 | -5
CCCC1CCC2(CC1)CCC2OC(=S)Nc1ccccc1OC (stereo not given) | / | 0 | 2 | -1 | / | / | /
COC(=O)[C@]12C[C@H](CC(=O)NCc3cccc4ccccc34)C(=O)N(Cc3ccc(Cl)cc3Cl)C1=C[C@H](C(C)C)O[C@@H]2C1CC1 | / | 0 | -1 | -1 | / | / | /
CCCn1cc(C(=O)Nc2ccc(Oc3cccnc3)cc2)c2ccccc21 | / | -1 | -5 | -8 | / | / | /
O=[N+]([O-])c1ccc(-c2cn(-c3ccccc3F)c(=S)[nH]2)cc1 | 0 | 0 | -6 | 0 | 4 | / | /
O=S(=O)(C/C(=C/CO)S(=O)(=O)c1ccccc1)c1ccccc1 | 0 | 9.7* | 4 | 9 | -1 | -3 | 1
CC(=O)Nc1ccc(S(=O)(=O)NCC2CCN(C(=O)C(=O)c3cccs3)CC2)cc1 | / | 4 | 0 | 0 | / | / | /
Cc1ccc(NC(=O)CCC(=O)OCC(=O)c2ccc(Oc3ccc([N+](=O)[O-])cc3)cc2)cc1C | 0 | 11* | 5 | -5 | -3 | 7 | 6
CC(=O)N(C(C)=O)N1C(=O)C2C3c4ccccc4C(c4ccccc43)C2C1=O (stereo not given) | 0 | 13* | 12* | 7 | -5 | -3 | 1
CCOc1ccc(-c2n[nH]c(C)c2Oc2ccccc2OC)c(O)c1 | 0 | 9.6* | 3 | -21 | -4 | -4 | -2
NS(=O)(=O)c1cccc(NC(=O)c2cc3ccccc3o2)c1 | 0 | 11* | -4 | 2 | 0 | -4 | -2
C=CCNC(=S)NNC(=O)c1csc(CC)c1 | 0 | 3 | 6 | 15 | -2 | / | /
COc1cccc(S(=O)(=O)Nc2ccc(C(O)(C(F)(F)F)C(F)(F)F)cc2)c1 | 0 | 6 | -2 | -35 | / | / | /
